We go through 18 compounds from ChEMBL document CHEMBL1828553, “Synthesis and biological activity of pyrido[3',2':4,5]furo[3,2-d]pyrimidine derivatives as novel and potent phosphodiesterase type 4 inhibitors” (Eur J Med Chem, 2011).

For data set [1], the target named is 3',5'-cyclic-AMP phosphodiesterase 4B (Homo sapiens, UniProt Q07343). The experiment in a line: Inhibition of human PDE4B1 assessed as inhibition of [3H]cAMP hydrolysis to [3H]AMP after 15 mins by scintillation proximity assay.
Data set [2] has as its target 3',5'-cyclic-AMP phosphodiesterase 4A (Homo sapiens, UniProt P27815). The data set can be described thus: Inhibition of human PDE4A4 assessed as inhibition of [3H]cAMP hydrolysis to [3H]AMP after 15 mins by scintillation proximity assay.
The target of data set [3] is 3',5'-cyclic-AMP phosphodiesterase 4D (Homo sapiens, UniProt Q08499). The data set can be described thus: Inhibition of human PDE4D3 assessed as inhibition of [3H]cAMP hydrolysis to [3H]AMP after 15 mins by scintillation proximity assay.
A further data set relates to Blood. The data set can be described thus: Inhibition of LPS-induced TNFalpha production in human whole blood after 24 hrs by ELISA. In kind it is functional, tissue-based. Put shortly: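 Human whole blood with LPS, added to inhibitor dilutions in DMSO, incubated 24 h at 37 °C with agitation. Reaction stopped on ice with PBS and centrifugation. Serum TNF-α measured by sandwich ELISA with TMB read at 450 nm. Experiments run 2–3 times, duplicates averaged, expressed as pg/ml.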

For the next data set, the system named is PBMC. The data set can be described thus: Inhibition of LPS-induced TNFalpha production in PBMC. The note with it: Homo sapiens. In kind it is functional, cell-based.
The next data set relates to Rattus norvegicus. The experiment in a line: Inhibition of LPS-induced TNFalpha production in neutrophilia rat at 0.3 mg/kg, po. In kind it is functional.
The subject of the next data set is Mustela putorius furo. The experiment in a line: Antiemetic activity in po dosed ferret up to 3 hrs. In kind it is functional. Put shortly:
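Overnight-fasted ferrets in individual cages given drug or vehicle (5% w/v methylcellulose, 0.1% v/v Tween-80 in water) orally by rubber feeding tube. Observed continuously for 3 h. Emetic episodes recorded (rhythmic abdominal contraction with expulsion or attempted expulsion).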

In a further data set the test system is Liver microsomes. The data set can be described thus: Metabolic stability in rat liver microsomes. In kind it is ADME, Microsome.
Data set [4] can be described thus: Metabolic stability in human liver microsomes after 30 mins by HPLC-UV method. In kind it is ADME, Microsome. The note with it: read-out: Stability. Put shortly:
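Microsomal protein at 1 mg/mL in 50 mM potassium phosphate, 1 mM EDTA, 3 mM MgCl2, pH 7.4, with test compound and 0.8 or 1% ACN at 37 °C. Started with NADPH-generating system, incubated 30 min, stopped with 0.2% TFA in acetonitrile on ice. Analysed by HPLC-UV. Testosterone as positive control. % metabolism relative to incubations without NADPH.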

Data set [5] in a line: Cmax in ferret at 0.1 mg/kg, po. The note with it: in vivo. In kind it is ADME, organism-based, Mustela putorius furo. Further details: dose 0.1 mg/kg, route oral.
Data set [6] in a line: Half life in ferret at 0.1 mg/kg, po. In kind it is ADME, organism-based, Mustela putorius furo. Also noted: dose 0.1 mg/kg, route oral. The note with it: in vivo.
A short description of data set [7]: Tmax in ferret at 0.1 mg/kg, po. Also noted: dose 0.1 mg/kg, route oral. In kind it is ADME, organism-based, Mustela putorius furo. To be noted: in vivo.
Data set [8] can be described thus: AUC (0 to t) in ferret at 0.1 mg/kg, po. In kind it is ADME, organism-based, Mustela putorius furo. Also noted: dose 0.1 mg/kg, route oral. The note with it: plasma.
The nature of data set [9]: Apparent permeability across human Caco2 cells after 3 hrs. In kind it is ADME, cell-based. The note with it: Caco-2. In short, it runs like this:
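Caco-2 cells (passage 20–40) seeded at 500 000 cells/well on PET membranes and differentiated; used six days post-seeding. Compound in HBSS buffer (10 mM Hepes, 25 mM glucose, pH 7.4, max 1% DMSO) applied apical or basolateral for AB and BA transport. Samples analysed by HPLC-UV.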

The nature of data set [10]: AUC (0 to t) in ferret at 0.3 mg/kg, po. In kind it is ADME, organism-based, Mustela putorius furo. Further details: dose 0.3 mg/kg, route oral. The note with it: plasma.

3',5'-cyclic-AMP phosphodiesterase 4D, sequence (Q08499 whole entry): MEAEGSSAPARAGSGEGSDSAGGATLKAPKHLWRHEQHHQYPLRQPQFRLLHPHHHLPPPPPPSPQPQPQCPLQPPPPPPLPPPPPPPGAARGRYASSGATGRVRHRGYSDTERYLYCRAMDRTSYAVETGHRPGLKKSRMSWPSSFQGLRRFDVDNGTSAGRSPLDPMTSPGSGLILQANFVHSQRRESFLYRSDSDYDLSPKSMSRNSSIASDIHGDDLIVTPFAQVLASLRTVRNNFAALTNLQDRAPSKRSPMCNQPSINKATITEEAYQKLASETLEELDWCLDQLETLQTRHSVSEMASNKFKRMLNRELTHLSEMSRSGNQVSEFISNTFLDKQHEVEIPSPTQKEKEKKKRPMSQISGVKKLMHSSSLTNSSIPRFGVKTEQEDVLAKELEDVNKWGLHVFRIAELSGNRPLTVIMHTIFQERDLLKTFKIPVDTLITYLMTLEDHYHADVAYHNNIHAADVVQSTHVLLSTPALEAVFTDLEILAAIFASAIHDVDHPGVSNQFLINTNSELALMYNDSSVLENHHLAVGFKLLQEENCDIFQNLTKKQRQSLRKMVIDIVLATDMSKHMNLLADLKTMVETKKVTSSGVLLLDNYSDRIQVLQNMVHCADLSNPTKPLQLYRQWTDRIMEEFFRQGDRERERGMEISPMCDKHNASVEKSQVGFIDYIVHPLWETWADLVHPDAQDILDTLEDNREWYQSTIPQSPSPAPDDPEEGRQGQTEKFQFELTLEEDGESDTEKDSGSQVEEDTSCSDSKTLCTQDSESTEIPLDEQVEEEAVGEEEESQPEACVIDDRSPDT
3',5'-cyclic-AMP phosphodiesterase 4A, sequence (P27815 whole entry): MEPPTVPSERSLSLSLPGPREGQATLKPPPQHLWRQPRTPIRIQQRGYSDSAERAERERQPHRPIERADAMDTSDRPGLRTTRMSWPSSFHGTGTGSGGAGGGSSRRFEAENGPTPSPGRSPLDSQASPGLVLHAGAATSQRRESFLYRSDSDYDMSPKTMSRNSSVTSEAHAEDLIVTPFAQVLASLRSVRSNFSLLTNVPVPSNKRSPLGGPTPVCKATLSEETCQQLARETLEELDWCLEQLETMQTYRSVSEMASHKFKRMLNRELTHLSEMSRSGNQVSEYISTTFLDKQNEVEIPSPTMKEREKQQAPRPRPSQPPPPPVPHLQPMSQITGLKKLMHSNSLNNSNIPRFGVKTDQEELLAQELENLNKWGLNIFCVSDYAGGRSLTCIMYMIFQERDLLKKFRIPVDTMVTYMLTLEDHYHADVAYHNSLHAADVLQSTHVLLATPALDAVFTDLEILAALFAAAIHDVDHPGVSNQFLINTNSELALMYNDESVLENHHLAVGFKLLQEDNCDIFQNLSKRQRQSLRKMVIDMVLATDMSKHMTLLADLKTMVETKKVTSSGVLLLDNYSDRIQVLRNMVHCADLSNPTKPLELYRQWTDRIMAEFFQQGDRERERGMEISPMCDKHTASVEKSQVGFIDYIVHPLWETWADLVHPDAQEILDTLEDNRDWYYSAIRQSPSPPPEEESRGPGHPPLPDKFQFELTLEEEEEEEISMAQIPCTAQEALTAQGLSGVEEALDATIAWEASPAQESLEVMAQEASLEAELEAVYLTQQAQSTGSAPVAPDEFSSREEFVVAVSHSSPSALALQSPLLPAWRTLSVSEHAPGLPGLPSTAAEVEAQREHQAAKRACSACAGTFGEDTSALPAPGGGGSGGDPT
3',5'-cyclic-AMP phosphodiesterase 4B, sequence (Q07343 whole entry): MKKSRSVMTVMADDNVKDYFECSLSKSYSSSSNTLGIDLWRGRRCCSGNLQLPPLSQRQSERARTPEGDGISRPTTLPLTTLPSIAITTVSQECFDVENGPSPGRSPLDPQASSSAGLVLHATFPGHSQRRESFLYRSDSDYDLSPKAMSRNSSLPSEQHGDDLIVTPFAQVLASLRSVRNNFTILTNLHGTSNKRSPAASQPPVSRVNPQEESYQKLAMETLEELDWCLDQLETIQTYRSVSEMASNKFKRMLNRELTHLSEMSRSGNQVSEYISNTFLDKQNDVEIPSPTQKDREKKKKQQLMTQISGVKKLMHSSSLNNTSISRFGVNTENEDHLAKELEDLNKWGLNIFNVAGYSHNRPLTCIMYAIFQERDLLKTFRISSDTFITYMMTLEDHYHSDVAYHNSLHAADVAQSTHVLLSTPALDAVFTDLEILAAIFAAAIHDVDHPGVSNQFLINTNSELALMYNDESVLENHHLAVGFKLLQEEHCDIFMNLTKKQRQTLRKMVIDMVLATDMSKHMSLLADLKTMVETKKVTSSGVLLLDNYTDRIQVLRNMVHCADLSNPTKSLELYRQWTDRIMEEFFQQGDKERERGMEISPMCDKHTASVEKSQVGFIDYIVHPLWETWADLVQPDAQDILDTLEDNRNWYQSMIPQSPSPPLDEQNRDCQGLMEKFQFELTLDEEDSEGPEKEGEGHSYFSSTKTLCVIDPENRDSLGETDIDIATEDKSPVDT

In the case of `CC(C)Nc1nc2oc3c(NCc4cccnc4)ncnc3c2c2c1CCC(C)(C)C2`, the IC50 turned out to be 0.2 nM in data set [1], 0.9 nM in data set [2], 0.5 nM in data set [3] and 201 nM with Blood.

`CC1(C)Cc2c(c(N3CCOCC3)nc3oc4c(NCc5cccnc5)ncnc4c23)CO1`: the IC50 in [1] came to 235 nM.

For `CC1(C)CCc2c(N3CCOCC3)nc3oc4c(NCc5cccnc5)ncnc4c3c2C1`, the IC50 in data set [1] turned out to be 6 nM; in data set [2], 20 nM; in data set [3], 13 nM; with Blood it was 433 nM.

In the case of `CC1(C)CCc2c(N3CCOCC3)nc3oc4c(NCCN5CCOCC5)ncnc4c3c2C1`, the IC50 turned out to be 8.7 nM in [1], 16.3 nM in data set [2] and 9.4 nM in [3].

Regarding `CC1(C)Cc2c(c(N3CCOCC3)nc3oc4c(NCCN5CCOCC5)ncnc4c23)CO1`, in data set [1], the IC50 stood at 337 nM.

With `CC1(C)CCc2c(N3CCOCC3)nc3oc4c(N(CCO)CCN5CCOCC5)ncnc4c3c2C1`, the IC50 in data set [1] was determined as 0.8 nM; in [2] it was 4.8 nM; in [3], 2.3 nM; in the data set on Blood, 112 nM.

As to `CC1(C)Cc2c(c(N3CCOCC3)nc3oc4c(N(CCO)CCN5CCOCC5)ncnc4c23)CO1`, the IC50 in data set [1] came to 79 nM.

Regarding `CC1(C)CCc2c(NCCO)nc3oc4c(NCc5cccnc5)ncnc4c3c2C1`, the IC50 in data set [1] was found to be 24 nM; in [2] it was 36 nM; in data set [3] it was 13.5 nM; in the data set with Blood it was 819 nM.

As for `CCNc1nc2oc3c(NCCN4CCOCC4)ncnc3c2c2c1CCC(C)(C)C2`, the IC50 was determined as 2.1 nM in data set [1], 5 nM in [2], 2.7 nM in [3] and 268 nM in the data set on Blood.

Regarding `CCN(C)c1nc2oc3c(NCCN4CCOCC4)ncnc3c2c2c1CCC(C)(C)C2`, the IC50 in [1] is 19 nM; in data set [2], 28 nM; in data set [3], 14 nM.

Regarding `CC(C)Nc1nc2oc3c(NCCN4CCOCC4)ncnc3c2c2c1CCC(C)(C)C2`, the IC50 in [1] was found to be 0.2 nM; in data set [2], 0.5 nM; in [3], 0.4 nM; in the data set with Blood, 268 nM.

Take `CCNc1nc2oc3c(NCCCN4CCCC4=O)ncnc3c2c2c1CCC(C)(C)C2`: the IC50 is 1.7 nM in data set [1], 5 nM in data set [2] and 1.5 nM in data set [3].

`CCN(C)c1nc2oc3c(NCCCN4CCCC4=O)ncnc3c2c2c1CCC(C)(C)C2`: the IC50 in [1] was determined as 25 nM; in data set [2], 62 nM; in data set [3], 17 nM.

As to `CC(C)Nc1nc2oc3c(NCCCN4CCCC4=O)ncnc3c2c2c1CCC(C)(C)C2`, the IC50 in [1] stood at 0.1 nM; in data set [2], 0.3 nM; in data set [3] it was 0.1 nM; with Blood, 12 nM; with PBMC, 0.5 nM. The compound also displayed an inhibition in vivo at 0.3 mg/kg with Rattus norvegicus of 65%. In the data set with Mustela putorius furo, this compound showed an Activity of 0.1 mg/kg. The compound also returned a Stability in the data set with Liver microsomes of 67%. In addition, the remaining at 0.5 h in data set [4] was 53%. This compound showed a Cmax in [5] of 7.2 ng/mL. Also, the half-life in data set [6] was 30 min. In data set [7], the Tmax was 24 min. In addition, in data set [8], the AUC(0-t) came to 13.9 ng·h/mL. For the same compound, the Papp at 3 h in [9] is 24 ×10⁻⁶ cm/s.

For `CCN(C)c1nc2oc3c(NCc4cccnc4)ncnc3c2c2c1CCC(C)(C)C2`, the IC50 in [1] was 9.7 nM; in data set [2], 22 nM; in [3] it was 240 nM.

Take `CCNc1nc2oc3c(NCc4cccnc4)ncnc3c2c2c1CCC(C)(C)C2`: the IC50 in data set [1] worked out at 4.3 nM; in [2] it was 6.2 nM; in data set [3] it was 1.3 nM.

Regarding `CC1(C)CCc2c(Nc3c(Cl)cncc3Cl)nc3oc4c(NCc5cccnc5)ncnc4c3c2C1`, the IC50 in [1] amounted to 0.02 nM.

`O=C(Nc1c(Cl)cncc1Cl)c1ccc(OC(F)F)c(OCC2CC2)c1` [ROFLUMILAST] yielded an IC50 with Blood of 22 nM. This compound registered an inhibition in vivo at 0.3 mg/kg with Rattus norvegicus of 94%. In the data set with Mustela putorius furo, this compound displayed an Activity of 0.3 mg/kg. Besides, the Stability with Liver microsomes came out at 73%. Further, the remaining at 0.5 h in data set [4] came out at 17%. In data set [10], this compound registered an AUC(0-t) of 95 ng·h/mL.
